Results reported in ChEMBL document CHEMBL1127689, “Novel 4-(aryloxy)tetrahydropyridine analogs of MPTP as monoamine oxidase A and B substrates” (J Med Chem, 1994).

Tests used:
[1] = substrate: CN1CC=C(Oc2ccccc2)CC1; test: (§1) Oxidation by human mono-amine oxidase MAO-A
Procedure, shortened: (§2)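 MAO-A preparation was diluted 1:4 in 20 mM phosphate, pH 7.4, with 20% w/v glycerol and used at 0.17 μM. Four substrate concentrations were used, from 500–62.5 μM solutions in 100 mM sodium phosphate, pH 7.4, after 1 min at 37 °C. Initial rates were taken from the 324 nm amino enone absorbance, read every 3 s for 2 min, in duplicate. Km and TN came from double-reciprocal plots.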

[2] = substrate: CN1CC=C(Oc2ccc(-c3ccccc3)cc2)CC1; test: as §1; procedure, shortened: as §2
[3] = substrate: CN1CC=C(Oc2cc3ccccc3c3ccccc23)CC1; test: as §1; procedure, shortened: as §2
[4] = substrate: CN1CC=C(Oc2ccc3ccccc3c2)CC1; test: as §1; procedure, shortened: as §2
[5] = substrate: CN1CC=C(Oc2ccc(Cl)cc2Cl)CC1; test: as §1; procedure, shortened: as §2
[6] = substrate: CN1CC=C(Cc2cc3ccccc3c3ccccc23)CC1; test: as §1; procedure, shortened: as §2
[7] = substrate: CN1CC=C(Oc2ccc(C(C)(C)C)cc2)CC1; test: as §1; procedure, shortened: as §2
[8] = substrate: CN1CC=C(Oc2cccc3ccccc23)CC1; test: as §1; procedure, shortened: as §2
[9] = substrate: CCCCc1ccc(OC2=CCN(C)CC2)cc1; test: as §1; procedure, shortened: as §2
[10] = substrate: CN1CC=C(Oc2ccccc2)CC1; test: (§3) Oxidation by bovine mono-amine oxidase B MAO-B; set-up: species or system Bos taurus
Procedure, shortened: (§4)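 Bovine liver mitochondrial MAO-B, partially purified, at 0.087 μM. Four substrate concentrations were used, from 500–62.5 μM solutions in 100 mM sodium phosphate, pH 7.4. Each was equilibrated 1 min at 37 °C before enzyme was added. Amino enone formation was read at 324 nm every 3 s for 2 min, in duplicate. Km and TN came from Lineweaver-Burk double-reciprocal plots of initial rates.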

[11] = substrate: CN1CC=C(Oc2ccc(-c3ccccc3)cc2)CC1; test: as §3; set-up: species or system Bos taurus; procedure, shortened: as §4
[12] = substrate: CN1CC=C(Oc2ccc3ccccc3c2)CC1; test: as §3; set-up: species or system Bos taurus; procedure, shortened: as §4
[13] = substrate: CN1CC=C(Oc2ccc(Cl)cc2Cl)CC1; test: as §3; set-up: species or system Bos taurus; procedure, shortened: as §4
[14] = substrate: CN1CC=C(Oc2ccc(C(C)(C)C)cc2)CC1; test: as §3; set-up: species or system Bos taurus; procedure, shortened: as §4
[15] = substrate: CN1CC=C(Oc2cccc3ccccc23)CC1; test: as §3; set-up: species or system Bos taurus; procedure, shortened: as §4
[16] = substrate: CN1CC=C(Cc2ccc3ccccc3c2)CC1; test: as §3; set-up: species or system Bos taurus; procedure, shortened: as §4
[17] = substrate: CCCCc1ccc(OC2=CCN(C)CC2)cc1; test: as §3; set-up: species or system Bos taurus; procedure, shortened: as §4

B1: Amine oxidase [flavin-containing] A (Homo sapiens) (protein)
chain: MENQEKASIAGHMFDVVVIGGGISGLSAAKLLTEYGVSVLVLEARDRVGGRTYTIRNEHVDYVDVGGAYVGPTQNRILRLSKELGIETYKVNVSERLVQYVKGKTYPFRGAFPPVWNPIAYLDYNNLWRTIDNMGKEIPTDAPWEAQHADKWDKMTMKELIDKICWTKTARRFAYLFVNINVTSEPHEVSALWFLWYVKQCGGTTRIFSVTNGGQERKFVGGSGQVSERIMDLLGDQVKLNHPVTHVDQSSDNIIIETLNHEHYECKYVINAIPPTLTAKIHFRPELPAERNQLIQRLPMGAVIKCMMYYKEAFWKKKDYCGCMIIEDEDAPISITLDDTKPDGSLPAIMGFILARKADRLAKLHKEIRKKKICELYAKVLGSQEALHPVHYEEKNWCEEQYSGGCYTAYFPPGIMTQYGRVIRQPVGRIFFAGTETATKWSGYMEGAVEAGERAAREVLNGLGKVTEKDIWVQEPESKDVPAVEITHTFWERNLPSVSGLLKIIGFSTSVTALGFVLYKYKLLPRS
Km [1]: 55 µM
Km [2]: 101 µM
Km [3]: 278 µM
Km [4]: 77 µM
Km [5]: 29 µM
Km [6]: 480 µM
Km [7]: 130 µM
Km [8]: 144 µM
Km [9]: 51 µM

B2: Amine oxidase [flavin-containing] B (Bos taurus) (protein)
chain: MSSKCDVVVVGGGISGMAAAKLLHDSGLNVIVLEARDRVGGRTYTLRNQKVKYVDLGGSYVGPTQNHILRLSKELGLETYKVNEVERLIHHTKGKSYPFRGSFPSVWNPITYLDHNNLWRTMDDMGREIPSDAPWKAPLAEQWDLMTMKELLDKICWTESSKQLAILFVNLCVTAEIHEVSALWFLWYVKQCGGTTRIFSTSNGGQERKFVGGSGQVSERIMDLLGDRVKLERPVIHIDQTGENVLVETLNHELYEAKYVISAVPPVLGMKIHFNPPLPMMRNQLITRVPLGSVIKSIVYYKEPFWRNMDYCGSMIIEGEEAPVAYALDDTKPDGSYPAIIGFILAHKARKLARLTKEERLKKLCDLYAKVLGSQEALHPVHYEEKNWCEEQYSGGCYTSYFPPGIMTQYGRVLRQPVGRIYFAGTETATHWSGYMEGAVEAGERAAREILHAMGKIPEDEIWLPEPESVDVPAKPITTTFLQRHLPSVPGLLKLIGLTTIFSATALGFLAHKRGLLVRI
Km [10]: 58 µM
Km [11]: 284 µM
Km [12]: 274 µM
Km [13]: 167 µM
Km [14]: 56 µM
Km [15]: 143 µM
Km [16]: 892 µM
Km [17]: 84 µM
